Assay results: ChEMBL document CHEMBL1135993, “4,5-diphenyltriazol-3-ones: openers of large-conductance Ca(2+)-activated potassium (maxi-K) channels” (J Med Chem, 2002)

Biological target: Calcium-activated potassium channel subunit alpha-1 (Mus musculus) (UniProt Q08460)
Test: Percent opening of mouse maxi-K channel expressed in xenopus oocyte at a concentration of 20 umolar under voltage clamp.
Type: functional
Conditions: Xenopus laevis oocytes
In short: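 Xenopus laevis oocytes injected with mSlo cRNA 2–6 days before recording, kept at 17 °C in ND96 (mM: NaCl 90, KCl 1.0, CaCl2 1.0, MgCl2 1.0, HEPES 5.0, pH 7.5) with 5% horse serum and penicillin/streptomycin. Two-electrode voltage clamp, steps 500–750 ms, +20 mV increments from −60 mV holding to +140 mV. Compound gravity-perfused at 20 μM. Iberiotoxin-sensitive outward current expressed as percent of control; mean of ≥5 oocytes.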

Sequence of Calcium-activated potassium channel subunit alpha-1 (Mus musculus) (Q08460 whole entry): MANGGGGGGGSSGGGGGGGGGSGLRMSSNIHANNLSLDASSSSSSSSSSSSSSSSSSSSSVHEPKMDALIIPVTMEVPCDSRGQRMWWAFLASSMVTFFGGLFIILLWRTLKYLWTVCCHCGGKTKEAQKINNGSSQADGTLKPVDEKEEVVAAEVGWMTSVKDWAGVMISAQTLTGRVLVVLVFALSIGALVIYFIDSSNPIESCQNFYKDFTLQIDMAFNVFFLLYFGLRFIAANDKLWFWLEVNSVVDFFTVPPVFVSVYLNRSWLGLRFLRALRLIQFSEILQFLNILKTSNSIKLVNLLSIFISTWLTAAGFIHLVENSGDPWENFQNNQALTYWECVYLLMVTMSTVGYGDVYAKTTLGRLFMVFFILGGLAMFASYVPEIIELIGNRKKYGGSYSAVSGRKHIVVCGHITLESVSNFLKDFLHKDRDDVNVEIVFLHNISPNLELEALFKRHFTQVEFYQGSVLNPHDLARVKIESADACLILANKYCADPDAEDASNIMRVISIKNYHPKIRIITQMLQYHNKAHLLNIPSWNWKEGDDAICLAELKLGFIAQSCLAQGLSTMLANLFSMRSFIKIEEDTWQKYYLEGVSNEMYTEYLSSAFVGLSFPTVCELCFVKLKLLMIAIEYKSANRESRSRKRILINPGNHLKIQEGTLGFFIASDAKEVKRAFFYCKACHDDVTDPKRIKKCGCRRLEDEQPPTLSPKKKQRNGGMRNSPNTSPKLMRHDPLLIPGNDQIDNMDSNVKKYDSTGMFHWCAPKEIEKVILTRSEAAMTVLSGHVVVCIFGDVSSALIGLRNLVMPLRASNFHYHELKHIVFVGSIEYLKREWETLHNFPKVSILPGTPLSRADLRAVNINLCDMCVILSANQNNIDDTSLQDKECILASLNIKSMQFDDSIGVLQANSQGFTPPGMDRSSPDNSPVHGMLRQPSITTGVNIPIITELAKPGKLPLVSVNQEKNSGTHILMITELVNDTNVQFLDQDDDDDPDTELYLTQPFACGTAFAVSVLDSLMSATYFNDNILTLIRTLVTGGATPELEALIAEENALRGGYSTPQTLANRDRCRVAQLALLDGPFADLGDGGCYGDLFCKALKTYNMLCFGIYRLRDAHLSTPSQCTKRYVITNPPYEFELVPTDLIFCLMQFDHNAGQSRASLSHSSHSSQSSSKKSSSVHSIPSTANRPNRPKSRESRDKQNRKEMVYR

SMILES | Activity [%]
Oc1ccc(Cl)cc1-n1c(O)nnc1-c1ccccc1 | 101
Oc1ccc(Cl)cc1Cc1nccn1-c1ccc(C(F)(F)F)cc1 | 105
O=c1[nH]c2cc(C(F)(F)F)ccc2n1-c1cc(C(F)(F)F)ccc1O | 116
Nc1nnc(-c2ccc(C(F)(F)F)cc2)n1-c1cc(Cl)ccc1O | 117
O=c1onc(-c2cc(C(F)(F)F)cc(C(F)(F)F)c2)n1-c1cc(Cl)ccc1O | 92
Oc1ccc(Cl)cc1-n1cncc1-c1ccc(C(F)(F)F)cc1 | 126
O=c1onc(-c2ccc(C(F)(F)F)cc2)n1Cc1cc(Cl)ccc1O | 101
Oc1ccc(Cl)cc1-n1c(O)nnc1-c1cc(C(F)(F)F)cc(C(F)(F)F)c1 | 159
Oc1ccc(Cl)cc1-n1c(O)nnc1-c1ccc(F)cc1 | 118
Cn1nc(-c2ccc(C(F)(F)F)cc2)n(-c2cc(Cl)ccc2O)c1=O | 93
O=c1[nH]c2cc(C(F)(F)F)ccc2n1-c1cc(Cl)ccc1O | 132
Oc1ccc(Cl)cc1-n1cnnc1-c1ccc(C(F)(F)F)cc1 | 102

Further lines, results first:

Activity [%] | SMILES
99 | Oc1ccc(-n2c(O)nnc2-c2ccc(C(F)(F)F)cc2)cc1Cl
125 | Oc1ccc(Cl)cc1-n1c(O)nnc1Cc1ccc(C(F)(F)F)cc1
121 | Oc1ccc(Cl)cc1-n1c(O)nnc1-c1ccc(C(F)(F)F)cc1
138 | Oc1ccc(Cl)cc1-n1c(O)nnc1-c1cccc(C(F)(F)F)c1
109 | Oc1ccc(Cl)cc1Cn1c(O)nnc1-c1ccc(C(F)(F)F)cc1
107 | Oc1ccc(Cl)cc1-n1c(O)nnc1-c1ccccc1C(F)(F)F
123 | Oc1ccc(Cl)cc1-c1nnc(O)n1-c1ccc(C(F)(F)F)cc1
128 | Oc1ccc(Cl)cc1-c1nnc(O)n1Cc1ccc(C(F)(F)F)cc1
101 | Oc1ccc(Cl)c(-n2c(O)nnc2-c2ccc(C(F)(F)F)cc2)c1
84 | Oc1ccc(Cl)cc1Cc1nnc(O)n1-c1ccc(C(F)(F)F)cc1
128 | Oc1ccc(Cl)cc1-n1c(S)nnc1-c1ccc(C(F)(F)F)cc1
